This is an account of results in ChEMBL document CHEMBL1240347, “MK-7009, a potent and selective inhibitor of hepatitis C virus NS3/4A protease” (Antimicrob Agents Chemother, 2010).

For test [1], the target named is Cathepsin S (Homo sapiens, UniProt P25774). The test can be described thus: Inhibition of human Cathepsin S.
The target of test [2] is Procathepsin L (Homo sapiens, UniProt P07711). The test can be described thus: Inhibition of human Cathepsin L.
For test [3], the target named is T1, Cathepsin L2 (Homo sapiens, UniProt O60911).
T1 sequence (O60911 whole entry): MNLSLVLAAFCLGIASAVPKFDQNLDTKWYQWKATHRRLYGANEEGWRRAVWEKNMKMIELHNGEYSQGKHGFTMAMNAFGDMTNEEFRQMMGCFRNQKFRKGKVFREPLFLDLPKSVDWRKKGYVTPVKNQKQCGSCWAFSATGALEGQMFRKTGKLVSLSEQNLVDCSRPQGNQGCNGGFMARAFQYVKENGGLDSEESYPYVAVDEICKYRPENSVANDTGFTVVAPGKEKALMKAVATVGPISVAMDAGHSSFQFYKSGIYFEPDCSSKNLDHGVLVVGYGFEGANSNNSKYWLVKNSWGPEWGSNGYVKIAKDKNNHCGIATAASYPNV
The test can be described thus: Inhibition of human Cathepsin V.

For test [4], the target named is T2, Chymase (Homo sapiens, UniProt P23946).
T2 sequence (P23946 whole entry): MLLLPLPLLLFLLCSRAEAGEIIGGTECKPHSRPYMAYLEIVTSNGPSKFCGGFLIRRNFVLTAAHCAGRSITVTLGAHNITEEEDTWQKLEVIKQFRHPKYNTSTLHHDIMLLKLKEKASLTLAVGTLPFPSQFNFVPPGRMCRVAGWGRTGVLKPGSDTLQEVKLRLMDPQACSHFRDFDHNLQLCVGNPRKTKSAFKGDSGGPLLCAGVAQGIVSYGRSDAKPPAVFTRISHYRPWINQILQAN
The test can be described thus: Inhibition of human Chymase.

In test [5] the target is Chymotrypsin-like elastase family member 1 (Homo sapiens, UniProt Q9UNI1). The test can be described thus: Inhibition of human Pancreatic elastase 1.
Test [6] has as its target T3, Neutrophil elastase (Homo sapiens, UniProt P08246).
T3 sequence (P08246 whole entry): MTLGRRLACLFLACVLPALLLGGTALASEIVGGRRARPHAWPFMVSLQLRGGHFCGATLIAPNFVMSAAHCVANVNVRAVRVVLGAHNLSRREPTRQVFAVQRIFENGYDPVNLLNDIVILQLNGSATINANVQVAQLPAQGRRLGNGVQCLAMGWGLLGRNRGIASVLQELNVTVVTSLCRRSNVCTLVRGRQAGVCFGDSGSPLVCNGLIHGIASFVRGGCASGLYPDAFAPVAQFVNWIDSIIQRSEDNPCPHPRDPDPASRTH
The test can be described thus: Inhibition of human Neutrophil elastase 2.

For test [7], the target named is T4, Cathepsin K (Homo sapiens, UniProt P43235).
T4 sequence (P43235 whole entry): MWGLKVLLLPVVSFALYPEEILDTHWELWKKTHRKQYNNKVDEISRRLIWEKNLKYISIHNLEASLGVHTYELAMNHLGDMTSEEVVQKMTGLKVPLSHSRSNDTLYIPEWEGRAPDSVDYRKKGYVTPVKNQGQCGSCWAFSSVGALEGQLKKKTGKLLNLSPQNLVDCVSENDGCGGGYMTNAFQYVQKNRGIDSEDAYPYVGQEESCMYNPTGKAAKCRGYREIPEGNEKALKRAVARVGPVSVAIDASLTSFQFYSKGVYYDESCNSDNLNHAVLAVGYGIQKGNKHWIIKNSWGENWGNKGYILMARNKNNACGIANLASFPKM
The test can be described thus: Inhibition of human Cathepsin K.

The target of test [8] is T5, Cathepsin F (Homo sapiens, UniProt Q9UBX1).
T5 sequence (Q9UBX1 whole entry): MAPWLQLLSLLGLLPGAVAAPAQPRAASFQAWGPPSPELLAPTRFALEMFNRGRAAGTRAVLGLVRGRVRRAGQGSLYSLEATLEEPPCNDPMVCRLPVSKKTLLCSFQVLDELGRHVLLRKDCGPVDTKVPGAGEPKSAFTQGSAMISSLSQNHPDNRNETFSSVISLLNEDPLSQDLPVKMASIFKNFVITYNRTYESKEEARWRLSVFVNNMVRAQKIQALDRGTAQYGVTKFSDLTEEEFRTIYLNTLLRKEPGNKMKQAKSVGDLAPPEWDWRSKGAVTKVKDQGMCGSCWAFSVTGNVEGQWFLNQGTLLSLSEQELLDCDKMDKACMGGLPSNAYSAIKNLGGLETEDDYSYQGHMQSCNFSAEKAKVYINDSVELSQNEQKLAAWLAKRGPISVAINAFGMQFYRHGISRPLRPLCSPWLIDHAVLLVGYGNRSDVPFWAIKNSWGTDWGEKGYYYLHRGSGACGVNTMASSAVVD
The test can be described thus: Inhibition of human Cathepsin F.

Test [9] concerns the target Cathepsin B (Homo sapiens, UniProt P07858). The test can be described thus: Inhibition of human Cathepsin B.
Test [10] in a line: Cytotoxicity against […] cells. The format is cell-based. The following applies: HB1.
Test [11] has as its system Hepatitis C virus. The test can be described thus: Antiviral activity against Hepatitis C virus genotype 2a infected in […] cell by cell-based HCV replicon assay in presence of 10% fetal bovine serum. Type of test: functional, organism-based, Hepacivirus hominis. (Replicon systems follow genome replication, usually without infectious particles.)
The subject of test [12] is Hepatitis C virus. The test can be described thus: Antiviral activity against Hepatitis C virus genotype 1b infected in […] cell by cell-based HCV replicon assay in presence of 50% normal human serum. The format is functional, organism-based, Hepacivirus hominis. In a few lines: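 Stable genotype 1b (con1) replicon cell line HB1, assayed in the presence of 50% normal human serum.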

Test [13] concerns Hepatitis C virus. The test can be described thus: Antiviral activity against Hepatitis C virus genotype 1b infected in […] cell by cell-based HCV replicon assay in presence of 10% fetal bovine serum. Type of test: functional, organism-based, Hepacivirus hominis. In a few lines: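 Stable genotype 1b (con1) replicon cell line HB1, assayed in medium with 10% fetal bovine serum.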

A short description of test [14]: Inhibition of Hepatitis C virus genotype 2b NS3/4A protease activity. Also on record: species or system Hepatitis C virus subtype 2b. In a few lines: (§1)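 Recombinant NS3/4A protease was expressed in and purified from E. coli. Inhibition was measured by a time-resolved, internally quenched fluorescence assay at low enzyme concentration. Kis were reported.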
Test [15] is described as follows: Inhibition of Hepatitis C virus genotype 2a NS3/4A protease activity. More on the design: species or system Hepatitis C virus subtype 2a. The method, boiled down: as §1
The test system of test [16] is Hepatitis C virus. The test can be described thus: Inhibition of Hepatitis C virus genotype 1b NS3/4A protease activity. Also on record: species or system Hepatitis C virus subtype 1b. In a few lines: as §1
The nature of test [17]: Inhibition of Hepatitis C virus genotype 1a NS3/4A protease activity. Also on record: species or system Hepatitis C virus subtype 1a. In a few lines:
as §1

The target of test [18] is Serine protease 1 (Homo sapiens, UniProt P07477). The test can be described thus: Inhibition of human Trypsin activity.
Test [19] is described as follows: Inhibition of human Chymotrypsin.

Procathepsin L, sequence (P07711 whole entry): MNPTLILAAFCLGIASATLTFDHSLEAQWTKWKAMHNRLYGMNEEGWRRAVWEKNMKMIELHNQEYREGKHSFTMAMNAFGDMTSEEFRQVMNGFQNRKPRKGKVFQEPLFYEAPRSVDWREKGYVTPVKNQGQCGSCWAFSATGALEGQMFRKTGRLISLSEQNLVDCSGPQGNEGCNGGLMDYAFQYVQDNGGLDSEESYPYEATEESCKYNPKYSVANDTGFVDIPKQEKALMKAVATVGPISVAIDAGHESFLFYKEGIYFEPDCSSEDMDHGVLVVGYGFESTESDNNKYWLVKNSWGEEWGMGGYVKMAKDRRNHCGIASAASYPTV
Cathepsin S, sequence (P25774 whole entry): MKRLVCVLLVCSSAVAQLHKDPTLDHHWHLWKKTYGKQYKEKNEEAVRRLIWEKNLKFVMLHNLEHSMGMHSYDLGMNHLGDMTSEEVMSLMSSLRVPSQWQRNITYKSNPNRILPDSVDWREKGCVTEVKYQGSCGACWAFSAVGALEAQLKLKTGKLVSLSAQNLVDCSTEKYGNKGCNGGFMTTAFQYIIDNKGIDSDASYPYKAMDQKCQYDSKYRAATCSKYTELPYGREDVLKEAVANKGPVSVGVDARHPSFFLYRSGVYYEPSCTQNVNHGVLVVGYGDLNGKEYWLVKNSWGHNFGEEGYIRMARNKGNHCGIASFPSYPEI
Chymotrypsin-like elastase family member 1, sequence (Q9UNI1 whole entry): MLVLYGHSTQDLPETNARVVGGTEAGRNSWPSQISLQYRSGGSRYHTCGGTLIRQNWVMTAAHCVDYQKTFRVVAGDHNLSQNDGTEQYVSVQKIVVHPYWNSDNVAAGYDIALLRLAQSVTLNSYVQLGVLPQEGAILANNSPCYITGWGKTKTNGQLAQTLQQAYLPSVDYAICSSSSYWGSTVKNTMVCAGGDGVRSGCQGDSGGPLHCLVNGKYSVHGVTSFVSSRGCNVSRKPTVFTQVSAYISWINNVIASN
Serine protease 1, sequence (P07477 whole entry): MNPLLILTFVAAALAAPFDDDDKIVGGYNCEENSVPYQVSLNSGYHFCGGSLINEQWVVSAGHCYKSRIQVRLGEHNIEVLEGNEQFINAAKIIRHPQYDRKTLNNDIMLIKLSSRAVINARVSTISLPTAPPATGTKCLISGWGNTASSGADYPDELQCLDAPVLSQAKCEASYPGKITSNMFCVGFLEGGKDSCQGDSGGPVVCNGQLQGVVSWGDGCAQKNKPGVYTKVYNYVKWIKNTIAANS

What is called IC50 is the concentration at which inhibition is half-maximal. High values mean lower potency, low ones higher potency. A word on the EC50: it is the concentration that produces a half-maximal response. In general, Ki refers to the dissociation constant of the complex between target and ligand, obtained from inhibition or displacement. For `CC(C)(C)NC(=O)N[C@H](C(=O)N1C[C@H]2[C@@H]([C@H]1C(=O)NC(CC1CCC1)C(=O)C(N)=O)C2(C)C)C(C)(C)C` (some centres undefined) [BOCEPREVIR], the IC50 in test [1] is 120 nM; in test [2], 760 nM; in [3] it was 75 nM; in test [4] it was 32 nM; in [5], > 10000 nM; in test [6], > 10000 nM. Further, the IC50 in test [7] was 40 nM; in [8] it was 1100 nM; in test [9], > 3300 nM. In addition, the EC50 in test [10] is > 50000 nM; in [11], 170 nM; in test [12], 1180 nM; in test [13], 480 nM. Besides, the Ki in test [14] was found to be 21 nM; in [15], 25 nM; in test [16], 28 nM; in test [17], 21 nM.

On to `CCC[C@H](NC(=O)[C@@H]1[C@H]2CCC[C@H]2CN1C(=O)[C@@H](NC(=O)[C@@H](NC(=O)c1cnccn1)C1CCCCC1)C(C)(C)C)C(=O)C(=O)NC1CC1` [TELAPREVIR], for which the IC50 came out at 300 nM in [1]; 3500 nM in [2]; 1350 nM in test [3]; 26 nM in test [4]; 30 nM in [5]; 8000 nM in [6]. Moreover, the IC50 was 630 nM in [7]; > 10000 nM in [8]; 4400 nM in test [9]; > 10000 nM in [18]; 3000 nM in test [19]. Besides, the EC50 in test [10] was > 50000 nM; in test [11] it was 390 nM; in test [12] it was 8600 nM; in test [13] it was 1100 nM. Besides, the Ki in [14] was 42 nM; in [15] it was 54 nM; in test [16], 93 nM; in test [17] it was 130 nM.

Regarding `COc1ccc2c(O[C@@H]3C[C@H]4C(=O)N[C@]5(C(=O)O)C[C@H]5/C=C\CCCCC[C@H](NC(=O)OC5CCCC5)C(=O)N4C3)cc(-c3csc(NC(C)C)n3)nc2c1` [CILUPREVIR], the EC50 in test [10] was 50000 nM; in [11], 27 nM; in test [12], 17 nM; in test [13] it was 3 nM. Also, the Ki in test [14] was found to be 61 nM; in test [15], 7 nM; in [16], 0.3 nM; in test [17] it was 0.81 nM.
